Assay results published in ChEMBL document CHEMBL2029291, “Synthesis and structure-activity relationships of new quinolone-type molecules against Trypanosoma brucei” (J Med Chem, 2012).
Where a name gives a salt, the structure may show the parent alone. Active and inactive are the calls of the source. The calls are words filed in the database; no cut-off is given here.

Columns and labels:
[1] = system: Trypanosoma brucei brucei; experiment: Cell cycle arrest in GFP-labeled Trypanosoma brucei brucei assessed as increase in segregated 1K1N cell population at IC50 concentration after 42 hrs by DAPI staining-based fluorescence microscopic analysis
[2] = system: Trypanosoma brucei brucei; experiment: Antitrypanosomal activity against Trypanosoma brucei brucei TC221 […] after 48 hrs by alamar blue assay; type: functional, organism-based; details: for IC50: TC221, 48 h
Outline: (§1)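 Trypomastigote T. b. brucei TC 221 grown in Baltz medium, seeded at 10⁴ per mL and exposed to graded compound concentrations (dissolved in DMSO or 0.1 M NaOH). Incubated at 37 °C, 5% CO₂ for 72 h, with a reading also taken at 48 h. AlamarBlue absorbance read at 550/630 nm. IC50 by linear interpolation; duplicate tests, mean and SD.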

[3] = Selectivity index, ratio of IC50 for mouse J774.1 cells to IC50 for Trypanosoma brucei brucei TC221; type: toxicity; details: read-out: Ratio IC50
[4] = system: Trypanosoma brucei brucei; experiment: Antitrypanosomal activity against Trypanosoma brucei brucei TC221 […] after 72 hrs by alamar blue assay; type: functional, organism-based; details: for IC50: TC221, 72 h
Outline: as §1

[5] = Cytotoxicity against mouse J774.1 cells after 48 hrs by alamar blue assay; type: cell-based; details: J774.1, 48 h
Outline: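 J774.1 macrophages kept in complete Click RPMI, detached by scraping, PBS-washed, suspended at 2 × 10⁶ cells/mL and plated in phenol-red-free RPMI with or without compound. AlamarBlue added and absorbance read 24 and 48 h later. Compound-free wells taken as 100% growth. Effects of cell density, incubation time and DMSO level were controlled. Tested in duplicate.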

[6] = Lipophilicity, log P of the compound by RP-HPLC analysis; type: physicochemical
Outline: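 LogP by RP-HPLC on a C18 Inertsil ODS-2 column. Mobile phase was methanol/10 mM phosphate buffer pH 7.4 (70:30) at 1.5 mL/min. Samples were at 4 μg/mL, detected at 254.4 nm, and run in duplicate. Capacity ratio was calculated as k′ = (tr − to)/to.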

[7] = Aqueous solubility of the compound in 10% Tween 80; type: physicochemical; details: buffer
Outline: (§2)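 Water solubility was assessed after adding 10% Tween 80 or 10% Cremophor RH40 to the compound.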

[8] = system: Trypanosoma brucei rhodesiense; experiment: Antitrypanosomal activity against Trypanosoma brucei rhodesiense STIB900 infected in NMRI mouse at 50 mg/kg, po administered on day 3 to 6 post infection measured every second day up to 6 days post infection; type: functional, organism-based; set-up: dose 50 mg/kg
Outline: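 Acute mouse model with T. b. rhodesiense STIB900-infected NMRI mice. Compound was given orally as a 1:1 aqueous dilution of a 10 mg/mL preconcentrate (Cremophor RH40 35%, Capmul MCM C8 45%, triethylcitrate 10%, ethanol 10%). An untreated control group was included. Parasitemia was checked every second day to day 6, and survival was recorded. Aparasitemic survivors at 60 days were counted as cured.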

[9] = system: Trypanosoma brucei rhodesiense; experiment: Antitrypanosomal activity against Trypanosoma brucei rhodesiense STIB900 […] after 48 hrs by alamar blue assay; type: functional, organism-based
Trypanosoma brucei [10] = experiment: Antitrypanosomal activity in topoisomerase 2-knockout BSF Trypanosoma brucei assessed as assessed as shrinkage of kinetoplast over time at IC50 concentration after 72 hrs by […]; type: functional, organism-based
Outline: (§3)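 RNAi against mitochondrial topoisomerase II in the BSF mitochondrion marker line. A 500 bp topoII fragment in p2T7-177 was transfected by nucleofection, with puromycin selection at 0.3 μg/mL. RNAi was induced with 1 μg/mL tetracycline. Knockdown was confirmed by Northern blot at 24 h, with tubulin as reference. Growth and DAPI-stained kinetoplast loss were followed over time.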

[11] = Aqueous solubility of the compound in 10% Cremophore RH40; type: physicochemical; details: buffer
Outline: as §2

[12] = Selectivity index, ratio of IC50 for mouse J774.1 cells to IC50 for Trypanosoma brucei rhodesiense STIB900; type: toxicity; details: read-out: Ratio IC50
Outline: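 Selectivity index is the J774.1 IC50 divided by the trypanosome IC50. J774.1 macrophages were kept in complete Click RPMI, washed, and plated in phenol red-free RPMI with compound. AlamarBlue was added and plates were read 24 and 48 h later. Absorbance without compound was set as 100% growth.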

[13] = Aqueous solubility of the compound in 35% cremophore RH40, 45% capmul MCM C8, 10% triethylcitrate and 10% ethanol; type: physicochemical; details: buffer
Outline: (§4)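 Oral preconcentrate of Cremophor RH40 (35%), Capmul MCM C8 (45%), triethylcitrate (10%) and ethanol (10%) was tested for dissolving compound at 10 mg/mL. Stability of the emulsion formed in aqueous solution was observed over time.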

[14] = Chemical stability of the compound in 35% cremophore RH40, 45% capmul MCM C8, 10% triethylcitrate and 10% ethanol after 24 hrs; type: physicochemical
Outline: as §4

Trypanosoma brucei [15] = experiment: Antitrypanosomal activity in topoisomerase 2-knockout BSF Trypanosoma brucei assessed as assessed as shrinkage of kinetoplast over time at IC50 concentration after 48 hrs by […]; type: functional, organism-based
Outline: as §3

Compound	IC50 [2] [µM]	IC50 [4] [µM]	selectivity ratio [3]	IC50 [5] [µM]	other results
O=C(O)c1cn(C2CC2)c2cc(N3CCNCC3)c(F)cc2c1=O	–	–	–	–	Activity [1]: Active
Nc1nc(N)nc(Nc2ccc([As]3SCC(CO)S3)cc2)n1 (configuration not stated) [MELARSOPROL]	0.0026	–	–	–	–
CCCCn1cc(C(=O)NCc2ccccc2)c(=O)c2cc(F)c(N3CCC(C(N)=O)CC3)cc21	1.09	1.98	43.1	47	logP ([6]; read-out: logP): 2.4
CCOC(=O)c1c[nH]c2cc(Cl)c(F)cc2c1=O	–	–	–	–	Activity [2]: inactive; Activity [4]: inactive
CCCCn1cc(C(=O)NCc2ccccc2)c(=O)c2cc(F)c(N3CCOCC3)cc21	0.047	0.05	1140	57	solubility [7]: Insoluble; Activity [8]: inactive; IC50 [9]: 0.009 µM; Activity [1]: Active; Activity (Trypanosoma brucei [10]): Active; solubility [11]: Insoluble; selectivity ratio [12]: 6330; logP [6]: 2.4; solubility [13]: soluble; Stability [14]: Stable; Activity (Trypanosoma brucei [15]): Active
N=C(N)c1ccc(OCCCCCOc2ccc(C(=N)N)cc2)cc1 [PENTAMIDINE ISETHIONATE]	0.0029	–	–	–	–
CCn1cc(C(=O)Nc2ccc(Cl)c(F)c2)c(=O)c2ccc(C(F)(F)F)cc21	> 40	> 40	> 2.5	> 100	–
Cc1ccc(C(=O)Nc2ccc(S(=O)(=O)O)c3cc(S(=O)(=O)O)cc(S(=O)(=O)O)c23)cc1NC(=O)c1cccc(NC(=O)Nc2cccc(C(=O)Nc3cc(C(=O)Nc4ccc(S(=O)(=O)O)c5cc(S(=O)(=O)O)cc(S(=O)(=O)O)c45)ccc3C)c2)c1 [SURAMIN HEXASODIUM]	0.31	–	–	–	–
CCCCn1cc(C(=O)NCc2ccco2)c(=O)c2cc(F)c(N3CCC(C(N)=O)CC3)cc21	1.03	1.84	40.2	41.4	logP ([6]; read-out: logP): 2.4
CCCCn1cc(C(=O)NCc2ccccc2)c(=O)c2cc(F)c(N(C)Cc3ccccc3)cc21	5.4	10.8	15.9	86	–
NCCCC(N)(C(=O)O)C(F)F (configuration not stated) [EFLORNITHINE HYDROCHLORIDE]	22.9	–	–	–	–
CCCCn1cc(C(=O)NCc2ccc([N+](=O)[O-])cc2)c(=O)c2cc(F)c(N3CCC(C(N)=O)CC3)cc21	0.54	0.58	> 185	> 100	logP ([6]; read-out: logP): 2.4
CCOC(=O)c1cnc2cc(C(F)(F)F)ccc2c1O	–	–	–	–	Activity [2]: inactive; Activity [4]: inactive
CCCCn1cc(C(=O)NCc2ccc(O)cc2)c(=O)c2cc(F)c(N3CCC(C(N)=O)CC3)cc21	3.09	5.12	13.5	41.6	–
CCn1cc(C(=O)O)c(=O)c2ccc(C(F)(F)F)cc21	> 40	> 40	> 2.5	> 100	–
CCCCn1cc(C(=O)NCc2ccc(OC)cc2)c(=O)c2cc(F)c(N3CCC(C(N)=O)CC3)cc21	0.78	1.45	52.3	40.8	Activity [1]: Active; Activity (Trypanosoma brucei [10]): Active; logP ([6]; read-out: logP): 2.4; Activity (Trypanosoma brucei [15]): Active
CCCCn1cc(C(=O)NCc2ccccc2)c(=O)c2cc(F)c(N3CCCCC3)cc21	0.67	1.04	71.3	47.8	logP ([6]; read-out: logP): 2.4
CCn1cc(C(=O)NCc2ccc(OC)cc2)c(=O)c2ccc(C(F)(F)F)cc21	7.31	6.37	> 13.7	> 100	–
CCCCn1cc(C(=O)NCc2ccccc2)c(=O)c2cc(F)c(-c3ccccc3)cc21	> 40	> 40	> 2.5	> 100	–
CCCCn1cc(C(=O)NCc2ccccc2)c(=O)c2cc(F)c(N(C)C)cc21	0.68	0.92	> 147	> 100	logP ([6]; read-out: logP): 2.4
CCCCn1cc(C(=O)NCc2ccc(OC)c([N+](=O)[O-])c2)c(=O)c2cc(F)c(N3CCC(C(N)=O)CC3)cc21	3.07	4.14	> 32.6	> 100	–

Now from value to compound, other results behind:

IC50 [2] [µM]	IC50 [4] [µM]	Compound	selectivity ratio [3]	IC50 [5] [µM]	other results
17.2	23	CCCCn1cc(C(=O)O)c(=O)c2cc(F)c(N(C)Cc3ccccc3)cc21	2.51	43.2	–
> 40	> 40	CCCn1cc(C(=O)O)c(=O)c2cc(F)c(Cl)cc21	> 2.5	> 100	–
> 40	> 40	CCCCn1cc(C(=O)O)c(=O)c2cc(F)c(Cl)cc21	> 2.5	> 100	–
2.75	2.56	COc1ccc(CNC(=O)c2cn(C3CC3)c3cc(N4CCC(C(N)=O)CC4)c(F)cc3c2=O)cc1	> 36.4	> 100	–
2.28	3.12	CCCn1cc(C(=O)NCc2ccc(OC)cc2)c(=O)c2cc(F)c(N3CCC(C(N)=O)CC3)cc21	18.2	41.4	–
4.6	4.84	CCCn1cc(C(=O)NCc2ccco2)c(=O)c2cc(F)c(N3CCC(C(N)=O)CC3)cc21	12.4	56.9	–
> 40	> 40	CCCCn1cc(C(=O)O)c(=O)c2cc(F)c(N(C)C)cc21	> 2.5	> 100	–
8.89	12.1	NC(=O)C1CCN(c2cc3c(cc2F)c(=O)c(C(=O)NCc2ccco2)cn3C2CC2)CC1	> 11.2	> 100	–
19.2	22.2	CCCCn1cc(C(=O)O)c(=O)c2cc(F)c(N3CCOCC3)cc21	> 5.21	> 100	–
> 40	> 40	CCCn1cc(C(=O)O)c(=O)c2cc(F)c(N3CCC(C(N)=O)CC3)cc21	> 2.5	> 100	–
> 40	> 40	NC(=O)C1CCN(c2cc3c(cc2F)c(=O)c(C(=O)O)cn3C2CC2)CC1	> 2.5	> 100	–
1.07	1.91	NC(=O)C1CCN(c2cc3c(cc2F)c(=O)c(C(=O)NCc2ccccc2)cn3C2CC2)CC1	47.9	51.2	logP ([6]; read-out: logP): 2.4
> 40	> 40	CCCCn1cc(C(=O)O)c(=O)c2cc(F)c(N3CCC(C(N)=O)CC3)cc21	> 2.5	> 100	–
14.6	18.1	CCCCn1cc(C(=O)O)c(=O)c2cc(F)c(N3CCCCC3)cc21	6.39	93	–
0.75	1.25	CCCn1cc(C(=O)NCc2ccccc2)c(=O)c2cc(F)c(N3CCC(C(N)=O)CC3)cc21	58.3	43.7	logP ([6]; read-out: logP): 2.4
